Measured values taken from ChEMBL document CHEMBL1155357, “The synthesis of 2- and 3-aryl indoles and 1,3,4,5-tetrahydropyrano[4,3-b]indoles and their antibacterial and antifungal activity” (2009).
In brackets after ≈: the same amount, converted by molar mass. Activity calls are given as the source filed them. No cut-off for these calls is given here.

What was measured:
Staphylococcus aureus [1] = assay: Antimicrobial activity against Staphylococcus aureus ATCC 6538 after 6 hrs; assay type: functional; conditions: ATCC 6538, 6 h
Outline: (§1)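 Broth microdilution MIC. Compounds were dissolved in acetone at a 5 mg/mL starting concentration, added to wells containing sterile water, then serially doubled down. Inoculum was 1 × 10⁶ CFU/mL, incubated 37 °C for 24 h. Then 0.2 mg/mL p-iodonitrotetrazolium violet was added and colour read after 6 h. MIC was the lowest concentration without growth. Acetone and ciprofloxacin (starting 0.01 mg/mL) served as controls. At least triplicate, on consecutive days.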

Bacillus cereus = assay: Antimicrobial activity against Bacillus cereus ATCC 11778 after 6 hrs; assay type: functional; conditions: ATCC 11778, 6 h; outline: as §1
Escherichia coli [2] = assay: Antimicrobial activity against Escherichia coli ATCC 8739 after 6 hrs; assay type: functional; conditions: ATCC 8739, 6 h; outline: as §1
Klebsiella pneumoniae = assay: Antimicrobial activity against Klebsiella pneumoniae ATCC 13831 after 6 hrs; assay type: functional; conditions: ATCC 13831, 6 h; outline: as §1
Candida albicans = assay: Antimicrobial activity against Candida albicans ATCC 10231 after 24 hrs; assay type: functional; conditions: ATCC 10231, 24 h
Outline: (§2)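 Yeast MIC by serial doubling dilution. Compounds were dissolved in acetone at a 5 mg/mL starting concentration into sterile-water wells. Inoculum was 1 × 10⁶ CFU/mL at 37 °C for 24 h plus a further 24 h. Then 0.2 mg/mL p-iodonitrotetrazolium violet was added and colour read after 24 h. MIC was the lowest concentration showing no growth. Acetone and amphotericin B (starting 0.01 mg/mL) served as controls. At least triplicate, on consecutive days.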

Cryptococcus neoformans [3] = assay: Antimicrobial activity against Cryptococcus neoformans ATCC 90112 after 24 hrs; assay type: functional; conditions: ATCC 90112, 24 h; outline: as §2
Staphylococcus aureus [4] = assay: Antimicrobial activity against Staphylococcus aureus ATCC 6538 at 1250 ug/mL after 6 hrs; assay type: functional, organism-based
Escherichia coli [5] = assay: Antimicrobial activity against Escherichia coli ATCC 8739 at 1250 ug/mL after 6 hrs; assay type: functional, organism-based
Cryptococcus neoformans [6] = assay: Antimicrobial activity against Cryptococcus neoformans ATCC 90112 at 1250 ug/mL after 24 hrs; assay type: functional, organism-based

| SMILES | MIC (Staphylococcus aureus [1]) [µg/mL] | MIC (Bacillus cereus) [µg/mL] | MIC (Escherichia coli [2]) [µg/mL] | MIC (Klebsiella pneumoniae) [µg/mL] | MIC (Candida albicans) [µg/mL] | MIC (Cryptococcus neoformans [3]) [µg/mL] | Activity (Staphylococcus aureus [4]) | Activity (Escherichia coli [5]) | Activity (Cryptococcus neoformans [6]) |
| --- | --- | --- | --- | --- | --- | --- | --- | --- | --- |
| COc1cc(-c2c[nH]c3ccccc23)cc(OC)c1OC |  | 235 (≈ 829 µM) | 313 (≈ 1100 µM) | 313 (≈ 1100 µM) | 313 (≈ 1100 µM) | 29.3 (≈ 103 µM) | inactive |  |  |
| COc1ccc(-c2cc3ccccc3[nH]2)cc1 | 635 (≈ 2840 µM) | 156 (≈ 699 µM) | 625 (≈ 2800 µM) | 313 (≈ 1400 µM) | 156 (≈ 699 µM) | 58.5 (≈ 262 µM) |  |  |  |
| c1ccc2[nH]c(-c3cccc4ccccc34)cc2c1 | 625 (≈ 2570 µM) | 625 (≈ 2570 µM) | 938 (≈ 3860 µM) | 313 (≈ 1290 µM) | 156 (≈ 641 µM) | 625 (≈ 2570 µM) |  |  |  |
| COc1ccc(-c2cc3cc(OC)ccc3[nH]2)cc1 | 625 (≈ 2470 µM) | 313 (≈ 1240 µM) |  | 313 (≈ 1240 µM) | 235 (≈ 928 µM) |  |  | inactive |  |
| COc1cc(-c2cc3ccccc3[nH]2)cc(OC)c1OC | 469 (≈ 1660 µM) | 20 (≈ 70.6 µM) | 313 (≈ 1100 µM) | 391 (≈ 1380 µM) | 117 (≈ 413 µM) | 313 (≈ 1100 µM) |  |  |  |
| COc1ccc2[nH]cc(-c3cc(OC)c(OC)c(OC)c3)c2c1 | 313 (≈ 999 µM) | 156 (≈ 498 µM) | 313 (≈ 999 µM) | 313 (≈ 999 µM) | 313 (≈ 999 µM) | 29.3 (≈ 93.5 µM) |  |  |  |
| COc1ccc2[nH]c(-c3cc(OC)c(OC)c(OC)c3)cc2c1 | 313 (≈ 999 µM) | 156 (≈ 498 µM) | 625 (≈ 1990 µM) | 313 (≈ 999 µM) | 156 (≈ 498 µM) | 32.5 (≈ 104 µM) |  |  |  |
| c1ccc(-c2cc3ccccc3[nH]2)cc1 [2-PHENYL-1H-INDOLE] | 469 (≈ 2430 µM) | 625 (≈ 3230 µM) | 1250 (≈ 6470 µM) | 313 (≈ 1620 µM) | 156 (≈ 807 µM) | 625 (≈ 3230 µM) |  |  |  |
| c1ccc(-c2c[nH]c3ccccc23)cc1 [3-PHENYLINDOLE] | 39 (≈ 202 µM) | 19.5 (≈ 101 µM) | 156 (≈ 807 µM) | 469 (≈ 2430 µM) | 19.5 (≈ 101 µM) | 65.1 (≈ 337 µM) |  |  |  |

Continued, in another order:

| MIC (Staphylococcus aureus [1]) [µg/mL] | MIC (Bacillus cereus) [µg/mL] | MIC (Escherichia coli [2]) [µg/mL] | MIC (Klebsiella pneumoniae) [µg/mL] | MIC (Candida albicans) [µg/mL] | MIC (Cryptococcus neoformans [3]) [µg/mL] | SMILES | Activity (Staphylococcus aureus [4]) | Activity (Escherichia coli [5]) | Activity (Cryptococcus neoformans [6]) |
| --- | --- | --- | --- | --- | --- | --- | --- | --- | --- |
| 156 (≈ 470 µM) | 235 (≈ 707 µM) | 469 (≈ 1410 µM) | 313 (≈ 942 µM) | 156 (≈ 470 µM) | 261 (≈ 786 µM) | COc1cc(-c2c[nH]c3ccccc23)c(OC)cc1Br |  |  |  |
| 235 (≈ 990 µM) | 156 (≈ 657 µM) | 468 (≈ 1970 µM) | 313 (≈ 1320 µM) | 313 (≈ 1320 µM) |  | COc1ccc2[nH]c(-c3ccccc3C)cc2c1 |  |  |  |
| 469 (≈ 2100 µM) | 625 (≈ 2800 µM) |  | 208 (≈ 932 µM) | 156 (≈ 699 µM) | 78 (≈ 349 µM) | COc1ccc(-c2c[nH]c3ccccc23)cc1 |  | inactive |  |
| 29.3 (≈ 123 µM) | 19.5 (≈ 82.2 µM) | 313 (≈ 1320 µM) | 313 (≈ 1320 µM) | 117 (≈ 493 µM) | 625 (≈ 2630 µM) | COc1ccc2[nH]cc(-c3ccccc3C)c2c1 |  |  |  |
| 625 (≈ 2360 µM) | 156 (≈ 588 µM) | 313 (≈ 1180 µM) | 313 (≈ 1180 µM) | 235 (≈ 886 µM) | 39 (≈ 147 µM) | COc1ccc2[nH]cc(-c3ccccc3C(C)=O)c2c1 |  |  |  |
| 313 (≈ 1240 µM) | 156 (≈ 616 µM) | 521 (≈ 2060 µM) | 261 (≈ 1030 µM) | 156 (≈ 616 µM) | 29.3 (≈ 116 µM) | COc1ccc(-c2c[nH]c3ccc(OC)cc23)cc1 |  |  |  |
| 39.1 (≈ 175 µM) | 15.6 (≈ 69.9 µM) | 625 (≈ 2800 µM) | 313 (≈ 1400 µM) | 78 (≈ 349 µM) | 235 (≈ 1050 µM) | COc1ccc2[nH]cc(-c3ccccc3)c2c1 |  |  |  |
| 156 (≈ 621 µM) | 78 (≈ 310 µM) | 235 (≈ 935 µM) | 313 (≈ 1250 µM) | 156 (≈ 621 µM) | 313 (≈ 1250 µM) | COc1ccc2[nH]cc(-c3ccccc3C=O)c2c1 |  |  |  |
| 156 (≈ 699 µM) | 3.9 (≈ 17.5 µM) |  | 469 (≈ 2100 µM) | 469 (≈ 2100 µM) |  | COc1ccc2[nH]c(-c3ccccc3)cc2c1 |  | inactive | inactive |
